Measurements collected from several papers.
Protocols differ between the studies behind these lines.

COc1ccc2c(c1)CN(C(=O)CCN1CCC(Cc3ccccc3)CC1)CC[S@@+]2[O-]
clearance (male human, plasma; intravenous, 0.01 mg/kg, healthy volunteers): 235 mL/min

Cc1cc(S(=O)(=O)N[C@H]2CC[C@H](CN3CCN(c4cccc(NC5CCC(=O)NC5=O)c4)CC3)CC2)ccc1Nc1ncc(C(F)(F)F)c(N2CCC[C@](C)(O)C2)n1 (stereo partly shown)
scaled CLint (metabolic stability; rat, liver microsomes; 1 µM): < 21 mL/min/kg

FC(F)(F)c1cc(Nc2ncnc3ccc(-c4cccc(N5CCOCC5)c4)cc23)ccc1Cl
logD (shake flask; aqueous buffer; pH 7.4): > 4.1

CCC(F)(F)c1cc(N2C(=O)NC(C)(C)C2=O)ccc1F
chromatographic logD (HPLC; pH 7.4): 2.9

CNS(=O)(=O)c1ccc(Nc2ncc(C(F)(F)F)c(N3CCC(C)(O)CC3)n2)c(C)c1
scaled CLint (metabolic stability; rat, liver microsomes; 1 µM): 38 mL/min/kg

CCOCC(=O)N1CCC[C@H](C(=O)NCc2nc(-c3ccc(C#N)nc3)cs2)C1
microsomal CLint (metabolic stability; male Sprague-Dawley rat, liver microsomes; 0.5 µM): 11 µL/min/mg

CC1(C(F)F)NC(=O)N(c2ccc(F)c(C(F)(F)F)c2)C1=O (stereo not shown)
chromatographic logD (HPLC; pH 7.4): 3.2

Cc1cc(S(=O)(=O)NC2CC(N3CCN(CC4CCN(c5ccc6c(c5F)n(C)c(=O)n6C5CCC(=O)NC5=O)CC4)CC3)C2)ccc1Nc1ncc(C(F)(F)F)c(N2CCCC(C)(O)C2)n1 (stereo not shown)
scaled CLint (metabolic stability; human, liver microsomes; 1 µM): 22 mL/min/kg

CC1(C)NC(=O)N(c2ccc(F)c(F)c2)C1=O
chromatographic logD (HPLC; pH 7.4): 1.8

CC(C)(N)COCC(=O)N1CCC[C@H](C(=O)NCc2nc(-c3ccc(C(F)(F)F)cc3)cs2)C1
scaled CLint (metabolic stability; human, liver microsomes; 0.5 µM): < 4 mL/min/kg

CN1CCN(c2cccc(-c3ccc4ncnc(Nc5ccc(Cl)c(Cl)c5)c4c3)c2)CC1
logD (shake flask; aqueous buffer; pH 7.4): > 4.1

C[C@H]1CN(CC2CCN(c3ccc(C4CCC(=O)NC4=O)cc3F)CC2)CC[C@H]1NS(=O)(=O)c1ccc(Nc2ncc(C(F)(F)F)c(N3CCC[C@](C)(O)C3)n2)c(F)c1 (stereo partly shown)
scaled CLint (metabolic stability; human, liver microsomes; 1 µM): 23 mL/min/kg

c1coc(Nc2ncnc3ccc(-c4cncc(N5CCOCC5)n4)cc23)n1
logD (shake flask; aqueous buffer; pH 7.4): 3.5

Cc1cc(S(=O)(=O)NC2CC(N3CC[C@@H](OC4CN(c5cccc6c5n(C)c(=O)n6C5CCC(=O)NC5=O)C4)[C@H](F)C3)C2)ccc1Nc1ncc(C(F)(F)F)c(N2CCC[C@](C)(O)C2)n1 (stereo partly shown)
scaled CLint (metabolic stability; rat, liver microsomes; 1 µM): 23 mL/min/kg

O=c1c2ccc(Oc3ccc(OC(F)(F)F)cc3)cc2[nH]c2ccc(Cl)c(F)c12
microsomal CLint (metabolic stability; human, liver microsomes; 1 µM, pH 7.4): 9.02 µL/min/mg

O=C(NCc1nc(-c2ccc(C(F)(F)F)cc2)cs1)[C@H]1CCCN(C(=O)COCCN2CCCC2)C1
microsomal CLint (metabolic stability; human, liver microsomes; 0.5 µM): 14 µL/min/mg

OC[C@H]1O[C@@H](c2cc(Cc3ccc(C4CC4)cc3)c(Cl)c3c2CCO3)[C@H](O)[C@@H](O)[C@@H]1O
CL/F (human, plasma; oral, 0.3 mg, single dose, fasted): 9410 mL/h

Cc1cc(S(=O)(=O)N[C@H]2CC[C@H](CN3CCN(c4ccc(C5CCC(=O)NC5=O)c(Cl)c4)CC3)CC2)ccc1Nc1ncc(C(F)(F)F)c(N2CCC[C@](C)(O)C2)n1 (stereo partly shown)
scaled CLint (metabolic stability; human, liver microsomes; 1 µM): 20 mL/min/kg

c1cc(-c2ccc3ncnc(NC4CCOCC4)c3c2)cc(N2CCOCC2)c1
logD (shake flask; aqueous buffer; pH 7.4): 3.3

CC(C)n1c(C2CCNCC2)nc2c([N+](=O)[O-])c(Br)c(Br)cc21
renal clearance (human, urine; oral, 50 mg, single dose): 14.5 mL/min

COCC(=O)N1CCC[C@H](C(=O)NCc2nc(-c3ccccc3)cs2)C1
scaled CLint (metabolic stability; male Sprague-Dawley rat, hepatocytes; 0.5 µM): 32 mL/min/kg

O=c1c2ccc(Oc3ccc(OC(F)(F)F)cc3)cc2[nH]c2cc(F)c(Cl)cc12
microsomal CLint (metabolic stability; human, liver microsomes; 1 µM, pH 7.4): 2.59 µL/min/mg

Cc1ccc(-c2csc(CNC(=O)[C@H]3CCCN(C(=O)[C@H]4CCC(C)(C)O4)[C@H]3C)n2)cn1
microsomal CLint (metabolic stability; male Sprague-Dawley rat, liver microsomes; 0.5 µM): 197 µL/min/mg

CC1(C)NC(=O)N(c2ccc(F)c(CC(F)(F)F)c2)C1=O
chromatographic logD (HPLC; pH 7.4): 2.7

CCONC(=O)N1CCC[C@H](C(=O)N[C@H](C)c2nc(-c3ccc(C#N)cc3)cs2)C1
microsomal CLint (metabolic stability; male Sprague-Dawley rat, liver microsomes; 0.5 µM): 29 µL/min/mg

Cc1cc(S(=O)(=O)NC2CC(N3CCN(CC4CCN(c5ccc(NC6CCC(=O)NC6=O)cc5C)CC4)CC3)C2)ccc1Nc1ncc(C(F)(F)F)c(N2CCC[C@](C)(O)C2)n1 (stereo partly shown)
scaled CLint (metabolic stability; rat, liver microsomes; 1 µM): < 21 mL/min/kg

Cc1cc(N2C(=O)NC(C)(C)C2=O)cc(C(F)(F)F)n1
chromatographic logD (HPLC; pH 7.4): 2.2

O=c1c2c([nH]c3c(Oc4ccc(OC(F)(F)F)cc4)cccc13)CCCC2
microsomal CLint (metabolic stability; human, liver microsomes; 1 µM, pH 7.4): 21 µL/min/mg

O=C1NC(CF)(CF)C(=O)N1c1ccc(F)c(C(F)(F)F)c1
chromatographic logD (HPLC; pH 7.4): 3

CCOCC(=O)N1CC[C@@H](C)[C@H](C(=O)NCc2nc(-c3ccc(C)nc3)cs2)C1 (racemic)
microsomal CLint (metabolic stability; male Sprague-Dawley rat, liver microsomes; 0.5 µM): 53 µL/min/mg

O=C1NC2(CCS(=O)(=O)CC2)C(=O)N1c1ccc(F)c(C(F)(F)F)c1
chromatographic logD (HPLC; pH 7.4): 2.6

CCONC(=O)N1CCC[C@H](C(=O)NCc2nc(-c3ccc(C#N)cc3)cs2)C1
microsomal CLint (metabolic stability; human, liver microsomes; 0.5 µM): 9 µL/min/mg

CC1(C)NC(=O)N(c2ccc(F)c(OC(F)(F)F)c2)C1=O
chromatographic logD (HPLC; pH 7.4): 2.9

C[C@@H](Oc1ccc(S(C)(=O)=O)cc1C(=O)N1C[C@@H]2C[C@]2(c2cc(C(F)(F)F)on2)C1)C(F)(F)F
CL/F (human, plasma; oral, 10 mg, single dose, fasted): 4970 mL/h
